E-sel inducer – induces E-selectin expression in human endothelial cells; P16581; HUVEC E-selectin immunofluorescence imaging; normalized: neutral wells 0, TNF-alpha wells 100; activation, % at 7.58 µM; hit rate 0.37% among 260,000;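 active = mean E-selectin-positive cell signal at least 10% of the positive control, reached in at least 60% of replicates, without over 20% cell loss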
Target sequence (P16581 whole entry, looked up): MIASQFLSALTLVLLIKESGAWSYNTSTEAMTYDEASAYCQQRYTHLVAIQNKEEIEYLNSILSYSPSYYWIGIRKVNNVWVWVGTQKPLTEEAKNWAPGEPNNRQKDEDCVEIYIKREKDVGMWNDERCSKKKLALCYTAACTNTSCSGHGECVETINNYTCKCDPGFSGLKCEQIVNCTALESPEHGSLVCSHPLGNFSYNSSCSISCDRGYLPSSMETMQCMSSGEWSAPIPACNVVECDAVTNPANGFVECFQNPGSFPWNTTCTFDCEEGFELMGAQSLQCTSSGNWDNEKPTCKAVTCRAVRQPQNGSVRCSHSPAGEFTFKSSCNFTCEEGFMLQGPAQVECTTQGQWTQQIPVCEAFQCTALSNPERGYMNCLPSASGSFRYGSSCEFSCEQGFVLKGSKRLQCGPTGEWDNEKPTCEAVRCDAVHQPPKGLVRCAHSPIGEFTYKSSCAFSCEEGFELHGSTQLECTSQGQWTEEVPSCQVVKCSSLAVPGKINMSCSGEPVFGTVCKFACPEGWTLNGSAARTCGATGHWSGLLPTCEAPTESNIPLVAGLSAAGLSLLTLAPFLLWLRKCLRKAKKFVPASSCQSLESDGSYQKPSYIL
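material = human umbilical vein endothelial cells (HUVEC), E-selectin induction | quantity = 3,000 cells/well | medium = EGM-2 growth medium on 0.1% gelatin-coated wells | technique = immunofluorescence imaging | read-out basis = % PE-positive cells | control set = TNF-alpha positive control, DMSO neutral control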
CFTR F508del cor – CFTR F508del correction in bronchial cells | CFBE cells, YFP halide quenching; stimulated with forskolin plus potentiator P3; % fluorescence drop versus neutral controls | activity (quench increase), % at 7.58 µM | hit rate 0.36% among 350,000 | AID 720511;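 active = mean added fluorescence quench of at least 8% versus neutral control, with both replicates also reaching 8%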;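 note: cells transiently co-express mutant CFTR-F508del with the halide-sensitive YFP; corrector assay measuring rescue of mutant channel to the surface after 24 h compound exposure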
FGF22 binding – FGF22 (human) thermal shift binding | Q9HCT0 | hit rate 1.5% among 340,000 | recombinant FGF22 thermal shift, SYPRO orange fluorescence; percent of sucrose octasulfate shift, DMSO zero | activity (Tm shift, normalised), % at 9.99 µM;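 active = mean Tm shift, scaled 0 neutral to 100 positive control, at about 1.3% or above, every replicate too, limit read from the data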
ERAP1 inh – inhibitors of human ERAP1 aminopeptidase; recombinant ERAP1, Leu-AMC fluorescence, 60 min; inhibition, % at 10.7 µM; hit rate 0.15% among 340,000; Q9NZ08;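 active = mean replicate inhibition of at least 30%, or all replicates individually reaching that 30% level; inactive = mean below 30% and not every replicate reaching it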;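 note: 0% = neutral control wells and 100% = L-leucinethiol positive control wells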
DENV2 CPE – protects cells from dengue virus 2 cytopathic effect | DENV2-infected cells, cytopathic effect rescue, plate reader | CPE inhibition, % at 9.99 µM | hit rate 1.7% among 350,000 | AID 651640; in the data active = CPE inhibition above about 20%, passing the limit was not always enough; tested in BHK-21 cells;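 note: 0% = median of neutral control wells and 100% = median of positive control wells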
Starred values were filed as active, the others as inactive; ? = inconclusive; · = not tested or not shown; ! = not confirmed by another sample. Sampled rows, rich in hits. Any-hit rate of the full collection: about 3.7%.

SMILES	E-sel inducer	CFTR F508del cor	FGF22 binding	ERAP1 inh	DENV2 CPE
O=C(CCSc1ccccc1)N1CCCC1	·	0.0	43.6*	-2.6	4.0
C[C@@H]1CN([C@@H](C)CO)C(=O)c2cc(NC(=O)NC3CCCCC3)ccc2O[C@@H](C)CCCCO[C@@H]1CN(C)Cc1ccc2c(c1)OCO2	-0.3	-0.9	-0.2	3.0	7.4
O=C(c1ccc(N2CCN(C(=O)c3ccccc3)CC2)cc1)c1cccc(F)c1	·	-0.9	-0.3	5.8	65.2*
COCC(=O)N1C[C@H](C)[C@@H](OC)CN(C)C(=O)c2ccc(NC(=O)NC(C)C)cc2OC[C@H]1C	-0.1	2.4	-0.4	-1.2	2.6
COc1cccc(CN2[C@H](CO)[C@H]3c4ccccc4N(C(=O)c4cccnc4)C[C@H]32)c1	-0.1	0.0	0.0	3.8	-7.4
C/C=C/c1ccc([C@H]2[C@@H](CNC(C)=O)N(C(=O)Cc3ccncc3)[C@H]2CO)cc1	0.1	1.1	0.0	0.7	-10.3
C[C@H](NC(=O)[C@@H]1[C@@H](CO)[C@@H]2Cn3c(ccc(-c4cccnc4)c3=O)[C@H]1N2C)c1ccccc1	0.0	1.1	0.2	-0.9	3.9
COc1ccc(-c2ccccc2[C@@H]2[C@@H](CO)N(C(=O)NC3CCCC3)[C@H]2C#N)cc1	-0.1	0.7	·	-3.7	-3.4
O=C(c1cccnc1)N1C[C@H]2[C@@H](c3ccccc31)[C@@H](CO)N2C(=O)Nc1cccc(F)c1	-0.5	0.7	0.3	2.5	-7.9
C[C@@H]1CN([C@H](C)CO)C(=O)c2cc(C#CC3CCCCC3)cnc2O[C@@H]1CN(C)C(=O)Nc1ccccc1	4.2	-2.3	-0.5	·	1.8
Cc1ccccc1-c1ccc(C2[C@@H]3CN(C(=O)C4CC4)C[C@H]2N3)cc1 (some centres not stated)	0.5	-1.1	·	-4.2	27.2*!
COc1ccc(NC(=O)N(C)C[C@@H]2Oc3ccc(NC(=O)C4CCCCC4)cc3CC(=O)N([C@H](C)CO)C[C@@H]2C)cc1	-0.1	0.0	0.1	5.0	-6.3
O=C(Nc1ccccc1F)N[C@H]1CC[C@H](CCNC(=O)C2CCC2)O[C@H]1CO	1.6	-2.0	0.0	0.8	-8.3
O=C(COC(=O)CNC(=O)c1ccc(Cl)cc1)Nc1ncc(C(F)(F)F)cc1Cl	·	·	0.1	1.0	76.2*
COCCNC(=O)C1(C)CCCN(C(=O)c2ccccc2)C1 (configuration not stated)	-0.1	-2.5	0.0	5.5	32.8*
NC(=O)c1ccsc1NC(=O)COC(=O)CCOc1ccccc1	-0.2	0.7	0.0	·	-5.1
O=C(C[C@@H]1C[C@@H]2c3cc(NC(=O)NC4CCCC4)ccc3O[C@@H]2[C@H](CO)O1)NCc1ccncc1	-0.1	0.8	-0.2	-2.1	4.8
C[C@@H]1CN([C@H](C)CO)C(=O)c2cc(NS(=O)(=O)c3ccc(Cl)cc3)ccc2O[C@@H]1CN(C)Cc1ccc(Cl)c(Cl)c1	-0.1	7.5	-0.1	-2.0	-2.3
COc1ccc(-c2ccc([C@H]3[C@H](CO)N4C(=O)CN(C(=O)NC(C)C)C[C@@H]34)cc2)cc1	-0.1	0.3	·	-2.9	-2.0
Cc1ccc(N(C)C(=O)N2CCN(S(=O)(=O)c3ccc(C)cc3)CC2)cc1	-0.3	-1.8	0.1	3.3	58.8*
C[C@@H]1CN([C@H](C)CO)C(=O)c2cc(NC(=O)Cc3ccccc3)ccc2O[C@@H]1CN(C)C(=O)Nc1ccc(F)cc1	-2.1	0.1	-0.3	-0.3	?
O=C(C(Cc1ccccc1)n1cccc1)N1CCCCCC1 (configuration not stated)	3.2	0.6	-0.2	6.1	3.8
COc1ccc2c(c1)c(CC(=O)OCC(=O)O)c(C)n2C(=O)c1ccc(Cl)cc1	2.5	8.5*	0.0	-2.1	-2.4
Cc1ccc(Cl)cc1NC(=O)CCC(=O)O	2.5	-2.5	-0.1	45.2*	-1.3
C[C@H](CO)N1C[C@H](C)[C@H](CN(C)Cc2ccc(-c3ccccc3)cc2)Oc2ccc(NS(=O)(=O)c3cccs3)cc2CC1=O	0.2	0.1	-0.2	3.9	50.9*
SMILES	E-sel inducer	CFTR F508del cor	FGF22 binding	ERAP1 inh	DENV2 CPE
CCOc1ccc(C(=O)NCC(=O)N2CCCCCCC2)cc1	·	-0.1	0.2	0.3	22.2*
NC(c1csc(NC(=O)Nc2ccccc2)n1)C1CCCCC1 (configuration not stated)	0.2	5.9	-0.1	1.4	7.1
c1ccc(CSc2ccc(-c3cccs3)nn2)nc1	·	-2.0	43.7*	0.9	2.6
COc1ccc2c3c(n(C)c2c1)[C@@H](CO)N(C(=O)c1cccnc1)CC31CCN(S(=O)(=O)c2ccccc2)CC1	-0.1	2.9	-0.1	·	39.1*
CC(C)(C)c1cc(N)n2nc(C(C)(C)C)cc2n1	·	-3.7	43.9*	-0.8	12.9
O=C(O)C[C@H]1C=C[C@@H](NC(=O)CCN2CCCCC2)[C@@H](CO)O1	-0.3	1.1	·	-0.4	96.9*
O=C1NC2(CCCCC2)C(=O)N1Cc1cccc(C(F)(F)F)c1	·	-1.7	43.0*	-0.2	2.1
C[C@H](CO)N1C[C@H](C)[C@H](CN(C)C(=O)c2ccc(F)cc2)Oc2ncc(C#CCN(C)C)cc2C1=O	0.3	-0.9	1.1	2.1	35.0*
Cc1ccc2nc(NC(=O)c3ccc(N4C(=O)CCC4=O)cc3)sc2c1	0.7	2.4	43.3*	-3.2	2.0
NCCNC(=O)c1c(O)c2cccc3c2n(c1=O)CCC3	·	-0.2	0.1	30.6*	3.3
O=C(CCCN1C(=O)/C(=C/c2cccs2)SC1=S)Nc1cccnc1	22.3	-3.6	43.6*	-1.1	5.1
COC(=O)c1ccc(C(=O)NC2CCCc3c2cnn3-c2cc(F)cc(F)c2)nc1 (configuration not stated)	·	9.6*	0.0	1.9	12.0
COCC(=O)N1CCCCN2[C@H](CO)[C@H](c3ccc(C#Cc4ccc(OC)cc4)cc3)[C@@H]2C1	0.5	-2.8	0.6	2.7	39.5*
C[C@H](CO)N1C[C@H](C)[C@H](CN(C)S(=O)(=O)c2ccc(F)cc2)Oc2ccc(NC(=O)Nc3ccc(C(F)(F)F)cc3)cc2CC1=O	1.0	9.3	0.5	-1.6	-23.2
COc1ccccc1NC(=S)N1CCN(Cc2ccccc2)CC1	0.0	·	-0.3	2.5	17.6
CCC(=O)Nc1ccc2c(c1)OC[C@H](C)N(CCC(F)(F)F)C[C@@H](C)[C@H](OC)CN(C)C2=O	-0.2	·	-0.1	-0.1	24.1*
